Assay results from ChEMBL document CHEMBL3351255, “Synthesis of dihydroresveratrol glycosides and evaluation of their activity against melanogenesis in B16F0 melanoma cells” (Eur J Med Chem, 2014).

Assays:
[1] = Toxicity in mouse B16F10 cells assessed as cell viability at 25.5 uM incubated for 72 hrs by BCA protein assay; type: cell-based; settings: read-out: Activity
B16-F10 = experiment: Potency index, ratio of kojic acid to test compound for inhibition of melanogenesis in mouse B16F10 cells; type: functional
[2] = Toxicity in mouse B16F10 cells assessed as protein content at 25.5 uM incubated for 72 hrs by BCA protein assay; type: cell-based
Summary of the method: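 Treatment was the same as above: B16F0 cells in DMEM with 5% FBS plus sample in ethanol, with medium and sample renewed after 72 h and cells harvested by trypsin 72 h later. Total cellular protein in the pelleted cells was measured by bicinchoninic acid (BCA) assay and expressed as % of negative control.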

B16-F0 = experiment: Effect on melanogenesis in mouse B16F0 cells assessed as melanin content at 1 mM incubated for 72 hrs; settings: B16-F0, 72 h

| Compound | viability at 72 h, 25.5 µM [1] | Ratio (B16-F10) | Activity [2] | melanin content at 1000 µM (B16-F0) |
| --- | --- | --- | --- | --- |
| C=CC/C=C\C/C=C\CCCCCCCc1cc(O)cc(O)c1 | 102% | 40 | 98% |  |
| O=c1cc(CO)occ1O [KOJIC ACID] |  |  |  | 79% |
